Values joined by “and” are separate entries in the source; they are usually repeats but may differ in a detail not shown here. Identical values can stand only once. Like-named read-outs stand apart in the source and are kept apart here. Blank lines part the entries; values can stand above or below the compound they belong to.
What was measured:
[1] = type: in vivo; conditions: rat i.v., LC/MS
Method in brief: (§1)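 Male Sprague-Dawley rats (220–260 g, 3 per group), awake, got i.v. 0.5–1 mCi 18F-labelled test compound in 100 μL, carrying 1, 11 or 18 nmol unlabelled compound; killed at 5 or 30 min. Dissected brain regions and plasma, spiked with internal standard, homogenized at pH 12.5, extracted with hexane:ethyl acetate (4:1), dried and redissolved in 50% CH3CN. Analysed by UPLC-Q-TOF (positive ESI) against matrix calibration, triplicate. DUR = %ID/g × body weight/100.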

[2] = target: T1, 5-HT1A receptor (Rattus norvegicus, UniProt P19327); assay: Brain tissue specific binding ratio [; type: in vivo
T1 sequence (P19327 1-422): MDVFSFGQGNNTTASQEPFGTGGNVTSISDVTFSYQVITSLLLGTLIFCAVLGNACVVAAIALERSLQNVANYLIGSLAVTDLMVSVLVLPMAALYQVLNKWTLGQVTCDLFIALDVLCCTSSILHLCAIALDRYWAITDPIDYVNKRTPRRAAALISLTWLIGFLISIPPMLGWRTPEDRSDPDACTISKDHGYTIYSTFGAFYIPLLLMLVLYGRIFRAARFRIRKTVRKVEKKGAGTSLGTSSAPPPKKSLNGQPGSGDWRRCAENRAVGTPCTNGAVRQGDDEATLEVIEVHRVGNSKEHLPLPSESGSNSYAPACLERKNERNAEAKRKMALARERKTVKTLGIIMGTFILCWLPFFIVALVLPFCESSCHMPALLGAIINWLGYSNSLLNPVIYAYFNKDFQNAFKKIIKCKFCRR
Method in brief: as §1

[3] = type: in vivo; conditions: rat i.v., Radioactivity
Method in brief: (§2)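 Awake male Sprague-Dawley rats (220–260 g, 3 per group) got i.v. 0.5–1 mCi 18F-labelled test compound in 100 μL, containing 1, 11 or 18 nmol unlabelled compound. Killed 5 or 30 min later. Caudate, thalamus, hippocampus, brain stem, cerebellum, cortex and plasma (0.05–0.4 g) weighed and radioactivity-counted. Uptake given as DUR = %ID/g × body weight/100.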

[4] = target: T1, 5-HT1A receptor; assay: Brain tissue specific binding ratio [; type: in vivo; conditions: rat i.v., Radioactivity
Method in brief: as §2

[5] = rat i.v., 1 nmol, 30 min, LC/MS
[6] = rat i.v., 11 nmol, 30 min, LC/MS
[7] = rat i.v., 18 nmol, 30 min, LC/MS

hippocampus uptake (DUR) ([1]; 17 nmol, 30 min, hippocampus): 0.53
Specific binding ratio [(DURtissue/DURCb)−1] Hippocampus ([2]; rat i.v., 1 nmol, 5 min, LC/MS): 2.30 and 2.30±0.42
Specific binding ratio [(DURtissue/DURCb)−1] brain stem ([2]; rat i.v., 1 nmol, 5 min, LC/MS): 0.75±0.35
Specific binding ratio [(DURtissue/DURCb)−1] caudate ([2]; rat i.v., 1 nmol, 5 min, LC/MS): 0.30±0.13
Specific binding ratio [(DURtissue/DURCb)−1] cortex ([2]; rat i.v., 1 nmol, 5 min, LC/MS): 1.34±0.27
Specific binding ratio [(DURtissue/DURCb)−1] thalamus ([2]; rat i.v., 1 nmol, 5 min, LC/MS): 0.84±0.30
Specific binding ratio [(DURtissue/DURCb)−1] Hippocampus [2, 5]: 5.87 and 5.87±0.56
Specific binding ratio [(DURtissue/DURCb)−1] brain stem [2, 5]: 1.99±0.53
Specific binding ratio [(DURtissue/DURCb)−1] caudate [2, 5]: 0.95±0.06
Specific binding ratio [(DURtissue/DURCb)−1] cortex [2, 5]: 2.29±0.06
Specific binding ratio [(DURtissue/DURCb)−1] thalamus [2, 5]: 1.58±0.58
Specific binding ratio [(DURtissue/DURCb)−1] Hippocampus [2, 6]: 2.43 and 2.43±0.35
Specific binding ratio [(DURtissue/DURCb)−1] brain stem [2, 6]: 0.42±0.33
Specific binding ratio [(DURtissue/DURCb)−1] caudate [2, 6]: 0.65±0.31
Specific binding ratio [(DURtissue/DURCb)−1] cortex [2, 6]: 1.26±0.28
Specific binding ratio [(DURtissue/DURCb)−1] thalamus [2, 6]: 0.78±0.29
specific binding ratio hippocampus ([2]; rat i.v., 17 nmol, 30 min, hippocampus, LC/MS): 2.42
Specific binding ratio [(DURtissue/DURCb)−1] Hippocampus [2, 7]: 2.42±0.28
Specific binding ratio [(DURtissue/DURCb)−1] brain stem [2, 7]: 0.93±0.13
Specific binding ratio [(DURtissue/DURCb)−1] caudate [2, 7]: 0.67±0.31
Specific binding ratio [(DURtissue/DURCb)−1] cortex [2, 7]: 1.61±0.39
Specific binding ratio [(DURtissue/DURCb)−1] thalamus [2, 7]: 0.91±0.14
saturability of binding with increasing mass dose ([2]; rat, 1, 11 and 18 nmol mass doses, hippocampus): demonstrates saturability of binding
SMILES: COc1ccccc1N1CCN(CCN(C(=O)c2ccc(F)cc2)c2ncccn2)CC1 [FPWAY, 4-Fluoro-N-{2-[4-(2-methoxyphenyl)-1-piperazinyl]ethyl}-N-(2-pyrimidinyl)benzamide]
DUR Hippocampus ([1]; 1 nmol, 5 min): 4.28 %ID/g * body weight/100 and 4.28±0.35 %ID/g * body weight/100
DUR brain stem ([1]; 1 nmol, 5 min): 2.36±0.35 %ID/g * body weight/100
DUR caudate ([1]; 1 nmol, 5 min): 1.70±0.30 %ID/g * body weight/100
DUR cerebellum ([1]; 1 nmol, 5 min): 1.31±0.21 %ID/g * body weight/100
DUR cortex ([1]; 1 nmol, 5 min): 3.10±0.78 %ID/g * body weight/100
DUR plasma ([1]; 1 nmol, 5 min): 0.49±0.17 %ID/g * body weight/100
DUR thalamus ([1]; 1 nmol, 5 min): 2.39±0.45 %ID/g * body weight/100
DUR Hippocampus ([1]; 1 nmol, 30 min): 2.20 %ID/g * body weight/100 and 2.20±0.38 %ID/g * body weight/100
DUR brain stem ([1]; 1 nmol, 30 min): 0.98±0.05 %ID/g * body weight/100
DUR caudate ([1]; 1 nmol, 30 min): 0.60±0.04 %ID/g * body weight/100
DUR cerebellum ([1]; 1 nmol, 30 min): 0.32±0.08 %ID/g * body weight/100
DUR cortex ([1]; 1 nmol, 30 min): 1.06±0.25 %ID/g * body weight/100
DUR plasma ([1]; 1 nmol, 30 min): 0.21±0.07 %ID/g * body weight/100
DUR thalamus ([1]; 1 nmol, 30 min): 0.81±0.02 %ID/g * body weight/100
DUR Hippocampus ([1]; 11 nmol, 30 min): 0.79 %ID/g * body weight/100 and 0.79±0.08 %ID/g * body weight/100
DUR brain stem ([1]; 11 nmol, 30 min): 0.32±0.05 %ID/g * body weight/100
DUR caudate ([1]; 11 nmol, 30 min): 0.38±0.06 %ID/g * body weight/100
DUR cerebellum ([1]; 11 nmol, 30 min): 0.23±0.03 %ID/g * body weight/100
DUR cortex ([1]; 11 nmol, 30 min): 0.52±0.05 %ID/g * body weight/100
DUR plasma ([1]; 11 nmol, 30 min): 0.13±0.02 %ID/g * body weight/100
DUR thalamus ([1]; 11 nmol, 30 min): 0.41±0.08 %ID/g * body weight/100
DUR Hippocampus ([1]; 18 nmol, 30 min): 0.53±0.03 %ID/g * body weight/100
DUR brain stem ([1]; 18 nmol, 30 min): 0.30±0.05 %ID/g * body weight/100
DUR caudate ([1]; 18 nmol, 30 min): 0.25±0.08 %ID/g * body weight/100
DUR cerebellum ([1]; 18 nmol, 30 min): 0.16±0.02 %ID/g * body weight/100
DUR cortex ([1]; 18 nmol, 30 min): 0.41±0.18 %ID/g * body weight/100
DUR plasma ([1]; 18 nmol, 30 min): 0.33±0.11 %ID/g * body weight/100
DUR thalamus ([1]; 18 nmol, 30 min): 0.30±0.04 %ID/g * body weight/100

Specific binding ratio [(DURtissue/DURCb)−1] Hippocampus ([4]; 1 nmol, 5 min): 1.95±0.45
Specific binding ratio [(DURtissue/DURCb)−1] brain stem ([4]; 1 nmol, 5 min): 0.63±0.08
Specific binding ratio [(DURtissue/DURCb)−1] caudate ([4]; 1 nmol, 5 min): 0.38±0.06
Specific binding ratio [(DURtissue/DURCb)−1] cortex ([4]; 1 nmol, 5 min): 1.41±0.13
Specific binding ratio [(DURtissue/DURCb)−1] thalamus ([4]; 1 nmol, 5 min): 0.64±0.04
Specific binding ratio [(DURtissue/DURCb)−1] Hippocampus ([4]; 1 nmol, 30 min): 5.38±0.23
Specific binding ratio [(DURtissue/DURCb)−1] brain stem ([4]; 1 nmol, 30 min): 1.12±0.06
Specific binding ratio [(DURtissue/DURCb)−1] caudate ([4]; 1 nmol, 30 min): 0.53±0.17
Specific binding ratio [(DURtissue/DURCb)−1] cortex ([4]; 1 nmol, 30 min): 2.04±0.18
Specific binding ratio [(DURtissue/DURCb)−1] thalamus ([4]; 1 nmol, 30 min): 1.29±0.13
Specific binding ratio [(DURtissue/DURCb)−1] Hippocampus ([4]; 11 nmol, 30 min): 2.72±0.37
Specific binding ratio [(DURtissue/DURCb)−1] brain stem ([4]; 11 nmol, 30 min): 0.68±0.14
Specific binding ratio [(DURtissue/DURCb)−1] caudate ([4]; 11 nmol, 30 min): 0.33±0.06
Specific binding ratio [(DURtissue/DURCb)−1] cortex ([4]; 11 nmol, 30 min): 1.26±0.11
Specific binding ratio [(DURtissue/DURCb)−1] thalamus ([4]; 11 nmol, 30 min): 0.70±0.12
Specific binding ratio [(DURtissue/DURCb)−1] Hippocampus ([4]; 18 nmol, 30 min): 2.57±0.21
Specific binding ratio [(DURtissue/DURCb)−1] brain stem ([4]; 18 nmol, 30 min): 0.85±0.26
Specific binding ratio [(DURtissue/DURCb)−1] caudate ([4]; 18 nmol, 30 min): 0.63±0.34
Specific binding ratio [(DURtissue/DURCb)−1] cortex ([4]; 18 nmol, 30 min): 1.81±0.83
Specific binding ratio [(DURtissue/DURCb)−1] thalamus ([4]; 18 nmol, 30 min): 0.90±0.13
SMILES: COc1ccccc1N1CCN(CCN(C(=O)c2ccc(F)cc2)c2ncccn2)CC1 [[^18F]FPWAY, 4-Fluoro-N-{2-[4-(2-methoxyphenyl)-1-piperazinyl]ethyl}-N-(2-pyrimidinyl)benzamide]
DUR Hippocampus ([3]; 1 nmol, 5 min): 4.50 %ID/g * body weight/100 and 4.50±0.41 %ID/g * body weight/100
DUR brain stem ([3]; 1 nmol, 5 min): 2.53±0.48 %ID/g * body weight/100
DUR caudate ([3]; 1 nmol, 5 min): 2.14±0.27 %ID/g * body weight/100
DUR cerebellum ([3]; 1 nmol, 5 min): 1.55±0.24 %ID/g * body weight/100
DUR cortex ([3]; 1 nmol, 5 min): 3.75±0.74 %ID/g * body weight/100
DUR thalamus ([3]; 1 nmol, 5 min): 2.54±0.43 %ID/g * body weight/100
DUR Hippocampus ([3]; 1 nmol, 30 min): 2.34±0.22 %ID/g * body weight/100
DUR brain stem ([3]; 1 nmol, 30 min): 0.78±0.08 %ID/g * body weight/100
DUR caudate ([3]; 1 nmol, 30 min): 0.56±0.01 %ID/g * body weight/100
DUR cerebellum ([3]; 1 nmol, 30 min): 0.36±0.05 %ID/g * body weight/100
DUR cortex ([3]; 1 nmol, 30 min): 1.12±0.18 %ID/g * body weight/100
DUR thalamus ([3]; 1 nmol, 30 min): 0.84±0.06 %ID/g * body weight/100
DUR Hippocampus ([3]; 11 nmol, 30 min): 0.83±0.03 %ID/g * body weight/100
DUR brain stem ([3]; 11 nmol, 30 min): 0.37±0.05 %ID/g * body weight/100
DUR caudate ([3]; 11 nmol, 30 min): 0.30±0.02 %ID/g * body weight/100
DUR cerebellum ([3]; 11 nmol, 30 min): 0.22±0.02 %ID/g * body weight/100
DUR cortex ([3]; 11 nmol, 30 min): 0.50±0.04 %ID/g * body weight/100
DUR thalamus ([3]; 11 nmol, 30 min): 0.38±0.02 %ID/g * body weight/100
DUR Hippocampus ([3]; 18 nmol, 30 min): 0.53±0.02 %ID/g * body weight/100
DUR brain stem ([3]; 18 nmol, 30 min): 0.27±0.03 %ID/g * body weight/100
DUR caudate ([3]; 18 nmol, 30 min): 0.24±0.04 %ID/g * body weight/100
DUR cerebellum ([3]; 18 nmol, 30 min): 0.15±0.01 %ID/g * body weight/100
DUR cortex ([3]; 18 nmol, 30 min): 0.41±0.13 %ID/g * body weight/100
DUR thalamus ([3]; 18 nmol, 30 min): 0.28±0.02 %ID/g * body weight/100

From PMC3644855 (Nuclear medicine and biology, 2009)
